Data taken from ChEMBL document CHEMBL4689842, “EUbOPEN Chemogenomics Library wave 1” (2021).

Tested on: U2OS
Assay: Multiplex assay against U2OS
Assay type: toxicity, cell-based
Conditions: human
Method in brief: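 With compound added, live cells were imaged on a CQ1 microscope at 37°C and 5% CO2; staining with Hoechst33342, BioTracker Green Microtubule Cytoskeleton Dye, MitoTracker Red and Annexin V Alexa Fluor 680 had been done at seeding. The CellPathfinder machine-learning gating scheme split cells into Hoechst high-intensity objects or normal cells, normal cells into healthy, pyknosed or fragmented nuclei, and pyknosed cells into mitotic or apoptotic. The tubulin, mitochondrial-mass and membrane-permeability phenotypes are per cents of healthy-nucleus cells.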

[1] = 12 h, 1 µM, compound concentration 1 uM, replicate 1
[2] = 12 h, 1 µM, compound concentration 1 uM, replicate 2
[3] = 12 h, 10 µM, compound concentration 10 uM, replicate 1
[4] = 12 h, 10 µM, compound concentration 10 uM, replicate 2
[5] = 24 h, 1 µM, compound concentration 1 uM, replicate 1
[6] = 24 h, 1 µM, compound concentration 1 uM, replicate 2
[7] = 24 h, 10 µM, compound concentration 10 uM, replicate 1
[8] = 24 h, 10 µM, compound concentration 10 uM, replicate 2
[9] = 48 h, 1 µM, compound concentration 1 uM, replicate 1
[10] = 48 h, 1 µM, compound concentration 1 uM, replicate 2
[11] = 48 h, 10 µM, compound concentration 10 uM, replicate 1
[12] = 48 h, 10 µM, compound concentration 10 uM, replicate 2

`CN1CCN(c2ccc(OC(F)(F)F)c(Nc3ncc4c(n3)-c3c(c(C(N)=O)nn3CCO)CC4)c2)CC1` [ONVANSERTIB] was tested, and the “Population Apoptotic (%)” value [1] was 36%, the “Population Fragmented Nuclei (%)” value [1] was 14% and the “Population Healthy Nuclei (%)” value [1] was 78%. The “Population Hoechst High Intensity Objects (%)” value [1] was 6%, the “Population Membrane Permeable-Phenotype (%)” value [1] was 11% and the “Population Mitochondria Different-Phenotype (%)” value [1] was 10%. The “Population Mitotic Cells (%)” value [1] was 63%, the “Population Normal (%)” value [1] was 94% and the “Population Pyknosed Nuclei (%)” value [1] was 7%. For the same molecule, the “Population Tubulin-Different-Phenotype (%)” value [1] was 13%, the “Total Cell Count” value [1] was 569 and the “Population Apoptotic (%)” value [2] was 25%. For the same molecule, the “Population Fragmented Nuclei (%)” value [2] was 11%, the “Population Healthy Nuclei (%)” value [2] was 80% and the “Population Hoechst High Intensity Objects (%)” value [2] was 14%. For the same molecule, the “Population Membrane Permeable-Phenotype (%)” value [2] was 0%, the “Population Mitochondria Different-Phenotype (%)” value [2] was 14% and the “Population Mitotic Cells (%)” value [2] was 75%. The “Population Normal (%)” value [2] was 85%, the “Population Tubulin-Different-Phenotype (%)” value [2] was 16% and the “Total Cell Count” value [2] was 66. For the same molecule, the “Population Apoptotic (%)” value [3] was 72%, the “Population Fragmented Nuclei (%)” value [3] was 10% and the “Population Healthy Nuclei (%)” value [3] was 79%. For the same molecule, the “Population Hoechst High Intensity Objects (%)” value [3] was 6%, the “Population Membrane Permeable-Phenotype (%)” value [3] was 3% and the “Population Mitochondria Different-Phenotype (%)” value [3] was 77%. The “Population Mitotic Cells (%)” value [3] was 27%, the “Population Normal (%)” value [3] was 93% and the “Population Pyknosed Nuclei (%)” value [3] was 10%. The “Population Tubulin-Different-Phenotype (%)” value [3] was 84%, the “Total Cell Count” value [3] was 150 and the “Population Apoptotic (%)” value [4] was 40%. For the same molecule, the “Population Fragmented Nuclei (%)” value [4] was 9%, the “Population Healthy Nuclei (%)” value [4] was 78% and the “Population Hoechst High Intensity Objects (%)” value [4] was 19%. For the same molecule, the “Population Membrane Permeable-Phenotype (%)” value [4] was 0%, the “Population Mitochondria Different-Phenotype (%)” value [4] was 84% and the “Population Mitotic Cells (%)” value [4] was 60%. The “Population Normal (%)” value [4] was 80%, the “Population Pyknosed Nuclei (%)” value [4] was 12% and the “Population Tubulin-Different-Phenotype (%)” value [4] was 78%. For the same molecule, the “Total Cell Count” value [4] was 61, the “Population Apoptotic (%)” value [5] was 35% and the “Population Fragmented Nuclei (%)” value [5] was 14%. For the same molecule, the “Population Healthy Nuclei (%)” value [5] was 73%, the “Population Hoechst High Intensity Objects (%)” value [5] was 7% and the “Population Membrane Permeable-Phenotype (%)” value [5] was 12%. The “Population Mitochondria Different-Phenotype (%)” value [5] was 17%, the “Population Mitotic Cells (%)” value [5] was 64% and the “Population Normal (%)” value [5] was 92%. The “Population Pyknosed Nuclei (%)” value [5] was 12%, the “Population Tubulin-Different-Phenotype (%)” value [5] was 18% and the “Total Cell Count” value [5] was 962. The “Population Apoptotic (%)” value [6] was 57%, the “Population Fragmented Nuclei (%)” value [6] was 21% and the “Population Healthy Nuclei (%)” value [6] was 65%. The “Population Hoechst High Intensity Objects (%)” value [6] was 5%, the “Population Membrane Permeable-Phenotype (%)” value [6] was 5% and the “Population Mitochondria Different-Phenotype (%)” value [6] was 32%. For the same molecule, the “Population Mitotic Cells (%)” value [6] was 42%, the “Population Normal (%)” value [6] was 94% and the “Population Pyknosed Nuclei (%)” value [6] was 13%. The “Population Tubulin-Different-Phenotype (%)” value [6] was 11%, the “Total Cell Count” value [6] was 73 and the “Population Apoptotic (%)” value [7] was 82%. For the same molecule, the “Population Healthy Nuclei (%)” value [7] was 79%, the “Population Hoechst High Intensity Objects (%)” value [7] was 4% and the “Population Membrane Permeable-Phenotype (%)” value [7] was 1%. For the same molecule, the “Population Mitochondria Different-Phenotype (%)” value [7] was 77%, the “Population Mitotic Cells (%)” value [7] was 17% and the “Population Normal (%)” value [7] was 95%. For the same molecule, the “Population Pyknosed Nuclei (%)” value [7] was 9%, the “Population Tubulin-Different-Phenotype (%)” value [7] was 53% and the “Total Cell Count” value [7] was 151. For the same molecule, the “Population Apoptotic (%)” value [8] was 40%, the “Population Fragmented Nuclei (%)” value [8] was 11% and the “Population Healthy Nuclei (%)” value [8] was 77%. For the same molecule, the “Population Hoechst High Intensity Objects (%)” value [8] was 16%, the “Population Membrane Permeable-Phenotype (%)” value [8] was 5% and the “Population Mitochondria Different-Phenotype (%)” value [8] was 82%. The “Population Mitotic Cells (%)” value [8] was 60%, the “Population Normal (%)” value [8] was 83% and the “Population Pyknosed Nuclei (%)” value [8] was 11%. For the same molecule, the “Population Tubulin-Different-Phenotype (%)” value [8] was 55%, the “Total Cell Count” value [8] was 55 and the “Population Apoptotic (%)” value [9] was 62%. For the same molecule, the “Population Fragmented Nuclei (%)” value [9] was 25%, the “Population Healthy Nuclei (%)” value [9] was 56% and the “Population Hoechst High Intensity Objects (%)” value [9] was 5%. For the same molecule, the “Population Membrane Permeable-Phenotype (%)” value [9] was 14%, the “Population Mitochondria Different-Phenotype (%)” value [9] was 49% and the “Population Mitotic Cells (%)” value [9] was 37%. The “Population Normal (%)” value [9] was 94%, the “Population Pyknosed Nuclei (%)” value [9] was 18% and the “Population Tubulin-Different-Phenotype (%)” value [9] was 13%. For the same molecule, the “Total Cell Count” value [9] was 1338, the “Population Apoptotic (%)” value [10] was 53% and the “Population Fragmented Nuclei (%)” value [10] was 27%. The “Population Healthy Nuclei (%)” value [10] was 45%, the “Population Hoechst High Intensity Objects (%)” value [10] was 6% and the “Population Membrane Permeable-Phenotype (%)” value [10] was 24%. For the same molecule, the “Population Mitochondria Different-Phenotype (%)” value [10] was 48%, the “Population Mitotic Cells (%)” value [10] was 46% and the “Population Normal (%)” value [10] was 93%. For the same molecule, the “Population Pyknosed Nuclei (%)” value [10] was 27%, the “Population Tubulin-Different-Phenotype (%)” value [10] was 12% and the “Total Cell Count” value [10] was 97. For the same molecule, the “Population Apoptotic (%)” value [11] was 91%, the “Population Fragmented Nuclei (%)” value [11] was 17% and the “Population Healthy Nuclei (%)” value [11] was 63%. For the same molecule, the “Population Hoechst High Intensity Objects (%)” value [11] was 2%, the “Population Membrane Permeable-Phenotype (%)” value [11] was 5% and the “Population Mitochondria Different-Phenotype (%)” value [11] was 60%. For the same molecule, the “Population Mitotic Cells (%)” value [11] was 8%, the “Population Normal (%)” value [11] was 97% and the “Population Pyknosed Nuclei (%)” value [11] was 19%. For the same molecule, the “Population Tubulin-Different-Phenotype (%)” value [11] was 43%, the “Total Cell Count” value [11] was 153 and the “Population Apoptotic (%)” value [12] was 57%. For the same molecule, the “Population Fragmented Nuclei (%)” value [12] was 20%, the “Population Hoechst High Intensity Objects (%)” value [12] was 10% and the “Population Membrane Permeable-Phenotype (%)” value [12] was 28%. The “Population Mitochondria Different-Phenotype (%)” value [12] was 67%, the “Population Mitotic Cells (%)” value [12] was 42% and the “Population Normal (%)” value [12] was 89%. The “Population Pyknosed Nuclei (%)” value [12] was 15%, the “Population Tubulin-Different-Phenotype (%)” value [12] was 57% and the “Total Cell Count” value [12] was 59.
